These results are taken from ChEMBL document CHEMBL1140048, “NO-donors. Part 17: Synthesis and antimicrobial activity of novel ketoconazole-NO-donor hybrid compounds” (Bioorg Med Chem, 2008).

As a reminder, the MIC is the lowest concentration found to suppress growth. A higher MIC goes with weaker potency.

The subject of series [1] is Nakaseomyces glabratus. Kind of series: Antifungal activity against Candida glabrata after 24 hrs by broth microdilution method. The class given is functional. In a few lines:
(§1)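 Broth microdilution per NCCLS in RPMI 1640 (L-glutamine, MOPS, no bicarbonate). An 8 mM stock in DMSO/methanol 1:10 is serially diluted twofold; NONOate salts go through 0.1 M NaOH, with only the last step in medium. Inoculum is 6×10^3 CFU/mL final. A. fumigatus and A. terreus are incubated 24 h at 37 °C; others at 30 °C. MIC is the lowest dilution without visible growth, read nephelometrically.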
(In general: In broth dilution the organism is exposed to a series of concentrations in liquid medium.)

Series [2] relates to Aspergillus fumigatus. Kind of series: Antifungal activity against Aspergillus fumigatus after 24 hrs by broth microdilution method. The class given is functional. In a few lines:
as §1

Series [3] has as its system Penicillium chrysogenum. Put plainly: Antifungal activity against Penicillium notatum after 24 hrs by broth microdilution method. The class given is functional. In a few lines: as §1
Series [4] relates to Aspergillus fumigatus. Put plainly: Ratio of MIC for drug to ketoconazole against Aspergillus fumigatus. The class given is functional. In a few lines:
(§2)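 FIC is calculated as the MIC of the test compound divided by the MIC of ketoconazole. Both MICs come from 24 h NCCLS broth microdilution in RPMI 1640/MOPS, starting from an 8 mM stock in twofold dilutions, at 6×10^3 CFU/mL. Incubation is at 37 °C for A. fumigatus and A. terreus and at 30 °C for the other strains.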

In series [5] the test system is Aspergillus terreus. Put plainly: Antifungal activity against Aspergillus terreus after 24 hrs by broth microdilution method. The class given is functional. An outline of the steps: as §1
In series [6] the test system is Candida albicans. Put plainly: Ratio of MIC for drug to ketoconazole against Candida albicans. The class given is functional. An outline of the steps:
as §2

Series [7] concerns Aspergillus terreus. Put plainly: Ratio of MIC for drug to ketoconazole against Aspergillus terreus. It counts as functional. An outline of the steps:
as §2

The test system of series [8] is Aspergillus niger. Kind of series: Ratio of MIC for drug to ketoconazole against Aspergillus niger. It counts as functional. An outline of the steps:
as §2

In series [9] the test system is Sporobolomyces salmonicolor. Kind of series: Antifungal activity against Sporobolomyces salmonicolor after 24 hrs by broth microdilution method. It counts as functional. An outline of the steps:
as §1

The test system of series [10] is Fusarium oxysporum. Kind of series: Ratio of MIC for drug to ketoconazole against Fusarium oxysporum. The class given is functional.
In series [11] the test system is Fusarium oxysporum. Kind of series: Antifungal activity against Fusarium oxysporum after 24 hrs by agar diffusion method. Background: In agar diffusion tests the substance spreads into inoculated agar from a disc or well.
The test system of series [12] is Sporobolomyces salmonicolor. Kind of series: Ratio of MIC for drug to ketoconazole against Sporobolomyces salmonicolor. It counts as functional. An outline of the steps: as §2
Series [13] deals with Candida albicans. Put plainly: Antifungal activity against Candida albicans after 24 hrs by broth microdilution method. It counts as functional. In a few lines:
as §1

Series [14] can be described thus: Chemical stability of compound assessed as half life of nitric oxide release at pH 7.4. The class given is physicochemical. The note with it: buffer.
Series [15] deals with Nakaseomyces glabratus. Kind of series: Ratio of MIC for drug to ketoconazole against Candida glabrata. The class given is functional. An outline of the steps: as §2
Series [16] has as its system Aspergillus niger. Put plainly: Antifungal activity against Aspergillus niger after 24 hrs by broth microdilution method. It counts as functional. In a few lines:
as §1

For series [17], the system named is Penicillium chrysogenum. Kind of series: Ratio of MIC for drug to ketoconazole against Penicillium notatum. The class given is functional. In a few lines: as §2

Take `[Na+].[O-]/N=[N+](\[O-])N1CCN(c2ccc(OC[C@H]3CO[C@](Cn4ccnc4)(c4ccc(Cl)cc4Cl)O3)cc2)CC1`: the minimal inhibitory concentration (MIC) in series [1] is 12.5 µM; in [2], 200 µM; in series [3], 20 µM; in series [5], 100 µM; in series [9], 1.25 µM; in series [11], 200 µM. Further, the minimal inhibitory concentration (MIC) in [13] and in series [16] was 100 µM in each case. Further, the Ratio in [4] is on record as 3.2; in [6] it was 4; in series [7], 3.2; in series [8] it was 1.6; in [10] it was 0.4; in series [12], 0.8. The figures for the Ratio in series [15] and in series [17] were 1 and 2.5, respectively. In series [14], the t1/2 is given as 4.5 min.
